Results published in ChEMBL document CHEMBL3232792, “Cyclic secondary sulfonamides: unusually good inhibitors of cancer-related carbonic anhydrase enzymes” (J Med Chem, 2014).

What was measured:
Carbonic anhydrase 2 = Carbonic anhydrase 2 (Homo sapiens, UniProt P00918); assay: Inhibition of human recombinant carbonic anhydrase 2 expressed in Escherichia coli by stopped flow CO2 hydration assay
Carbonic anhydrase 1 = Carbonic anhydrase 1 (Homo sapiens, UniProt P00915); assay: Inhibition of human recombinant carbonic anhydrase 1 expressed in Escherichia coli by stopped flow CO2 hydration assay
Chain of Carbonic anhydrase 1 (P00915 whole entry): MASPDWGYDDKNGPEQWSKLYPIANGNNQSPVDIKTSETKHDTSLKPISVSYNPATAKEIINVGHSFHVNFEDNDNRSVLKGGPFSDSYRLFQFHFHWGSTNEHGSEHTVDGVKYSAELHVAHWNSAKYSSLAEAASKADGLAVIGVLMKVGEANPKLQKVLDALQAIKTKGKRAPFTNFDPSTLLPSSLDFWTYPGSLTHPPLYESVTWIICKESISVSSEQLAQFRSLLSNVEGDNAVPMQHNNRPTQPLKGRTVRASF

Carbonic anhydrase 9 = Carbonic anhydrase 9 (Homo sapiens, UniProt Q16790); assay: Inhibition of human recombinant carbonic anhydrase 9 expressed in Escherichia coli by stopped flow CO2 hydration assay
Method in brief: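 Recombinant human CA IX produced in E. coli, used at 8.0 nM; CO2 hydration activity followed by stopped-flow. IC50 is taken from seven-concentration dose–response curves fitted by nonlinear least squares, mean of at least three determinations. Ki is derived by Cheng–Prusoff, Ki = IC50/(1 + [S]/Km), where [S] is the CO2 concentration used.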

[1] = target: Carbonic anhydrase 5A, mitochondrial (Homo sapiens, UniProt P35218)
Chain of Carbonic anhydrase 5A, mitochondrial (P35218 whole entry): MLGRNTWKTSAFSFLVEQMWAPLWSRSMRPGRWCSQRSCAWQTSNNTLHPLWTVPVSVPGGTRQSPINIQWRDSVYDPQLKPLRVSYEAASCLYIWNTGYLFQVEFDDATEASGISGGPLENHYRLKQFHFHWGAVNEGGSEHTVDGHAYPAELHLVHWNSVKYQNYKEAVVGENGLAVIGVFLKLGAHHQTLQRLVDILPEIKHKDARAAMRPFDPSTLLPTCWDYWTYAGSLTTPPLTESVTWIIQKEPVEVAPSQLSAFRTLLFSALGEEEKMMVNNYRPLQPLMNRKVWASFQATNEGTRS

Carbonic anhydrase 4 = Carbonic anhydrase 4 (Homo sapiens, UniProt P22748)
Chain of Carbonic anhydrase 4 (P22748 whole entry): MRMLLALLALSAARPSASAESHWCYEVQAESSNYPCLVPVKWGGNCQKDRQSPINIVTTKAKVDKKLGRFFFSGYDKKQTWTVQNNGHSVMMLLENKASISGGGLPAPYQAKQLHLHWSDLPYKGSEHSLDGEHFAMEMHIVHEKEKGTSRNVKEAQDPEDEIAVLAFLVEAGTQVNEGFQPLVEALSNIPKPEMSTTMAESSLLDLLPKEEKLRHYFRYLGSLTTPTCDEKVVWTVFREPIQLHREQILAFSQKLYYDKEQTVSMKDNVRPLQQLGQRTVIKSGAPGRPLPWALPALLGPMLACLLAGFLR

[2] = target: Carbonic anhydrase 5B, mitochondrial (Homo sapiens, UniProt Q9Y2D0)
Chain of Carbonic anhydrase 5B, mitochondrial (Q9Y2D0 whole entry): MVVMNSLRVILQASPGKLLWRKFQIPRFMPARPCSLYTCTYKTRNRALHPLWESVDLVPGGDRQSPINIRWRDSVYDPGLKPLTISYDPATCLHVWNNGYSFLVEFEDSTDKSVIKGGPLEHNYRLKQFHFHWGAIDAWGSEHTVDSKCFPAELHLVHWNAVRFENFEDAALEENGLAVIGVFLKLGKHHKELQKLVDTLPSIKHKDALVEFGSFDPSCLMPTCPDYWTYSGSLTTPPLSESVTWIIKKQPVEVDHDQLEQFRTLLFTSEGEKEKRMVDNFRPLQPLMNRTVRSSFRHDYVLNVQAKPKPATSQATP

Carbonic anhydrase 7 = Carbonic anhydrase 7 (Homo sapiens, UniProt P43166)
Chain of Carbonic anhydrase 7 (P43166 whole entry): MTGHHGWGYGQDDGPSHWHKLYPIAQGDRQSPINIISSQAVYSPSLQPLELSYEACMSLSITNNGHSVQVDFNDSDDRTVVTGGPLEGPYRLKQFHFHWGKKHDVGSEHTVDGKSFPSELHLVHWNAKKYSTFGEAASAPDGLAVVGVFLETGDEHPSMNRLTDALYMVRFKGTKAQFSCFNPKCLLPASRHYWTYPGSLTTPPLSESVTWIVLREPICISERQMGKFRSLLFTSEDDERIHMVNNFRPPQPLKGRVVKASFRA

Ki (Carbonic anhydrase 2) [µM] | Ki (Carbonic anhydrase 1) [µM] | Ki (Carbonic anhydrase 9) [nM] | SMILES | further results
> 50 | > 50 |  | O=C1NS(=O)(=O)c2cc([N+](=O)[O-])ccc21 | 
 |  | 466 | [N-]=[N+]=Nc1ccc2c(c1)S(=O)(=O)NC2=O | 
 | > 50 | 89.7 | Cc1cccc(-c2cn(-c3ccc4c(c3)S(=O)(=O)NC4=O)nn2)c1 | 
> 50 |  | 443 | O=C1NS(=O)(=O)c2cc(-n3cc(-c4ccccc4C(F)(F)F)nn3)ccc21 | 
> 50 |  | 341 | COc1ccc(-c2cn(-c3ccc4c(c3)S(=O)(=O)NC4=O)nn2)cc1 | 
 | > 50 | 47.8 | Cc1cc(-c2cn(-c3ccc4c(c3)S(=O)(=O)NC4=O)nn2)ccc1F | 
> 50 |  | 95.7 | COc1ccc(-c2cn(-c3ccc4c(c3)S(=O)(=O)NC4=O)nn2)c(C)c1 | 
> 50 | > 50 | 49.5 | O=C1NS(=O)(=O)c2cc(-n3cc(CO[C@@H]4O[C@H](CO)[C@@H](O)[C@H](O)[C@H]4O)nn3)ccc21 | 
 |  |  | O=C1NS(=O)(=O)c2ccccc21 [SACCHARIN] | pKa (physchem): 1.3; Ki [1]: 10.1 µM; Ki (Carbonic anhydrase 4): 7.92 µM; Ki [2]: 7.21 µM; Ki (Carbonic anhydrase 7): 10 nM

SMILES | Ki (Carbonic anhydrase 2) [µM] | Ki (Carbonic anhydrase 1) [µM] | Ki (Carbonic anhydrase 9) [nM] | further results
Nc1ccc2c(c1)S(=O)(=O)NC2=O | > 50 | > 50 | 610 | 
O=C1NS(=O)(=O)c2cc(-n3cc(-c4ccccc4)nn3)ccc21 |  | > 50 | 484 | 
